Data as given in ChEMBL document CHEMBL5329167, “Design, synthesis and evaluation of halogenated phenazine antibacterial prodrugs targeting nitroreductase enzymes for activation” (RSC Med Chem, 2023).
Values after ≈ are worked out from the molar mass of the structure shown. Active and inactive are the calls of the source. The rule behind the calls is not given here.

Columns and labels:
[1] = Metal chelating activity assessed as formation of phenazine-iron complex measured for 1 to 60 mins by UV-vis spectroscopy; details: time 1-60 min
Summary of the method: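 Compound from a 10 mM DMSO stock diluted in DMSO in a cuvette, alone or with ammonium iron(II) sulfate hexahydrate (10 mM aqueous stock). Spectra of the compound-only cuvette and the iron-containing cuvette are compared by UV-vis spectrometry to judge phenazine–iron(II) complex formation.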

[2] = tested on: Staphylococcus aureus; assay: Antibacterial activity against methicillin-resistant Staphylococcus aureus 1707 assessed as zone of inhibition at 10 mM incubated for 16 hrs by agar diffusion assay; assay type: functional
Summary of the method: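 Modified Kirby-Bauer disk diffusion. 100 µL MRSA 1707 inoculum (OD₆₀₀ 0.7, ~10⁸ CFU) spread on LB agar and left 30 min. 10 µL of 10 mM DMSO compound solution then pipetted onto the plate. Incubation 16 h at 37 °C; zone of inhibition area (cm²) measured. Three independent experiments.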

[3] = tested on: Staphylococcus aureus; assay: Antibacterial activity against methicillin-resistant Staphylococcus aureus 1707 assessed as bacterial growth inhibition incubated for 16 hrs by CLSI based broth microdilution method; assay type: functional
Summary of the method: (§1)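 Broth microdilution per CLSI in LB, eleven two-fold serial dilutions spanning 0.10 to 100 µM. Inoculum ~10⁵ cells/well from fresh log-phase culture (OD₆₀₀ 0.6–0.8). MIC taken as lowest concentration preventing growth after 16 h at 37 °C, read by OD₆₀₀ turbidity. DMSO vehicle control, top 0.5% v/v. At least three independent experiments.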

[4] = tested on: Staphylococcus aureus; assay: Antibacterial activity against methicillin-resistant Staphylococcus aureus BAA-1707 assessed as bacterial growth inhibition incubated for 16 hrs by CLSI based broth microdilution method; assay type: functional; summary of the method: as §1
[5] = tested on: Staphylococcus aureus; assay: Antibacterial activity against methicillin-resistant Staphylococcus aureus BAA-44 assessed as bacterial growth inhibition incubated for 16 hrs by CLSI based broth microdilution method; assay type: functional; summary of the method: as §1
[6] = tested on: Staphylococcus epidermidis; assay: Antibacterial activity against Staphylococcus epidermidis 12228 assessed as bacterial growth inhibition incubated for 16 hrs by CLSI based broth microdilution method; assay type: functional
Summary of the method: (§2)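 CLSI broth microdilution in LB: eleven 2-fold serial dilutions, 0.10–100 µM. DMSO vehicle/negative control diluted from 0.5% v/v. Wells seeded with ~10⁵ cells from log-phase culture (OD₆₀₀ 0.6–0.8), held 16 h at 37 °C. MIC taken as the lowest concentration preventing growth by OD₆₀₀ turbidity. Minimum three independent experiments.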

[7] = tested on: Staphylococcus epidermidis; assay: Antibacterial activity against methicillin-resistant Staphylococcus epidermidis 35984 assessed as bacterial growth inhibition incubated for 16 hrs by CLSI based broth microdilution method; assay type: functional; summary of the method: as §1
[8] = tested on: Enterococcus; assay: Antibacterial activity against vancomycin-resistant Enterococcus 700221 assessed as bacterial growth inhibition incubated for 16 hrs by CLSI based broth microdilution method; assay type: functional
Summary of the method: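 Growth scored by OD₆₀₀ turbidity after 16 h at 37 °C; MIC is the lowest concentration preventing growth. DMSO vehicle control up to 0.5% v/v. Three or more independent experiments.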

[9] = tested on: Enterococcus faecalis; assay: Antibacterial activity against Enterococcus faecalis OG1RF assessed as bacterial growth inhibition incubated for 16 hrs by CLSI based broth microdilution method; assay type: functional
Summary of the method: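 Broth microdilution per CLSI in brain-heart infusion: eleven 2-fold dilutions spanning 0.10–100 µM, with DMSO vehicle/negative control topping at 0.5% v/v. Inoculum ~10⁵ cells/well from log-phase culture (OD₆₀₀ 0.6–0.8). 37 °C, 16 h. MIC is the lowest concentration preventing growth, read as OD₆₀₀ turbidity. At least three independent experiments.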

[10] = tested on: Streptococcus pneumoniae; assay: Antibacterial activity against Streptococcus pneumoniae 6303 assessed as bacterial growth inhibition incubated for 16 hrs by CLSI based broth microdilution method; assay type: functional; summary of the method: as §2
[11] = Cytotoxicity against HEK293 cells incubated for 48 hrs by MTT assay; assay type: toxicity, cell-based; details: human
Summary of the method: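 HEK-293 cells (10⁴/well) in DMEM with 10% FBS, penicillin/streptomycin, settled overnight at 37 °C, 5% CO₂. Medium replaced with compound at 0.10–100 µM (2-fold steps); DMSO as negative control. After 48 h at 37 °C, MTT (5 mg/mL stock) added for 3 h. Formazan dissolved in DMSO, OD read at 570 nm. Eight replicates per treatment.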

[12] = tested on: Staphylococcus aureus; assay: Antibacterial activity against Staphylococcus aureus clinical isolate 129 assessed as bacterial growth inhibition incubated for 16 hrs by CLSI based broth microdilution method; assay type: functional
[13] = tested on: Staphylococcus aureus; assay: Antibacterial activity against Staphylococcus aureus clinical isolate 138 assessed as bacterial growth inhibition incubated for 16 hrs by CLSI based broth microdilution method; assay type: functional
[14] = tested on: Staphylococcus aureus; assay: Antibacterial activity against Staphylococcus aureus clinical isolate 147 assessed as bacterial growth inhibition incubated for 16 hrs by CLSI based broth microdilution method; assay type: functional
[15] = tested on: Staphylococcus aureus; assay: Antibacterial activity against Staphylococcus aureus clinical isolate 156 assessed as bacterial growth inhibition incubated for 16 hrs by CLSI based broth microdilution method; assay type: functional
[16] = tested on: Staphylococcus epidermidis; assay: Antibacterial activity against Staphylococcus epidermidis clinical isolate CL-1 assessed as bacterial growth inhibition incubated for 16 hrs by CLSI based broth microdilution method; assay type: functional
[17] = Hemolytic activity against red blood cells (unknown origin) at 200 uM; assay type: toxicity, cell-based, Erythrocyte; details: read-out: Activity
[18] = tested on: Staphylococcus aureus; assay: Antibacterial activity against methicillin-resistant Staphylococcus aureus clinical isolate 2 assessed as bacterial growth inhibition incubated for 16 hrs by CLSI based broth microdilution method; assay type: functional
[19] = tested on: Staphylococcus aureus; assay: Antibacterial activity against methicillin-resistant Staphylococcus aureus clinical isolate 1 assessed as bacterial growth inhibition incubated for 16 hrs by CLSI based broth microdilution method; assay type: functional
[20] = Lipophilicity, LogP of compound in octanol-water mixture incubated for 1 hr by UV-vis spectroscopy; assay type: physicochemical
Summary of the method: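 Shake-flask partition: compound in octanol (1% v/v DMSO) mixed with equal volume water, stirred vigorously, left 1 h at room temperature to separate. Octanol-phase concentration measured by UV-Vis at 370 or 380 nm against a serial-dilution standard curve. Water concentration obtained by mass balance; LogP = log10(Coct/Cw). Acetophenone as positive control. Three independent experiments.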

Compound	Activity [1]	diameter of the inhibition zone (DIZ) [2] [cm2]	MIC [3] [µM]	MIC [4] [µM]	MIC [5] [µM]	MIC [6] [µM]	MIC [7] [µM]	MIC [8] [µM]	MIC [9] [µM]	MIC [10] [µM]	CC50 at 48 h [11] [µM]	MIC [12] [µM]	MIC [13] [µM]	MIC [14] [µM]	MIC [15] [µM]	MIC [16] [µM]	hemolysis at 200 µM [17] [%]	MIC [18] [µM]	MIC [19] [µM]	logP at 1 h [20]
O=S(=O)(Cc1ccccc1)Oc1c(Br)cc(Br)c2nc3ccccc3nc12	inactive	0	> 100	> 100	> 100	> 100	> 100	> 100	> 100	> 100	> 100	> 100	> 100	> 100	> 100	> 100				
Oc1c(Br)cc(Br)c2nc3c(C(F)(F)F)cc(C(F)(F)F)cc3nc12	Active	4.58	0.1 (≈ 0.049 µg/mL)	0.15 (≈ 0.0735 µg/mL)	0.15 (≈ 0.0735 µg/mL)	0.1 (≈ 0.049 µg/mL)	0.05 (≈ 0.0245 µg/mL)	0.2 (≈ 0.098 µg/mL)	0.1 (≈ 0.049 µg/mL)	0.1 (≈ 0.049 µg/mL)							16.7			
Cc1cccc2nc3c(OS(=O)(=O)Cc4ccc([N+](=O)[O-])cc4)c(Br)c(Cl)c(Br)c3nc12	Active	0.87	0.1 (≈ 0.0602 µg/mL)	0.1 (≈ 0.0602 µg/mL)	0.3 (≈ 0.18 µg/mL)	0.59 (≈ 0.355 µg/mL)	0.15 (≈ 0.0902 µg/mL)	0.15 (≈ 0.0902 µg/mL)	4.69 (≈ 2.82 µg/mL)	0.15 (≈ 0.0902 µg/mL)	34.1		0.39 (≈ 0.235 µg/mL)	0.59 (≈ 0.355 µg/mL)	0.59 (≈ 0.355 µg/mL)	2.35 (≈ 1.41 µg/mL)	< 1	0.3 (≈ 0.18 µg/mL)	0.3 (≈ 0.18 µg/mL)	3.11
O=S(=O)(Cc1ccccc1)Oc1c(Br)cc(Br)c2nc3cc(Cl)ccc3nc12	inactive	0	3.13 (≈ 1.7 µg/mL)	2.35 (≈ 1.28 µg/mL)		3.13 (≈ 1.7 µg/mL)		> 100	> 100	1.56 (≈ 0.847 µg/mL)	30.3									
CC[C@H]1OC(=O)[C@H](C)[C@@H](O[C@H]2C[C@@](C)(OC)[C@@H](O)[C@H](C)O2)[C@H](C)[C@@H](O[C@@H]2O[C@H](C)C[C@H](N(C)C)[C@H]2O)[C@](C)(O)C[C@@H](C)C(=O)[C@H](C)[C@@H](O)[C@]1(C)O [ERYTHROMYCIN]												> 100	> 100	37.5 (≈ 27.5 µg/mL)	> 100	> 100		18.8 (≈ 13.8 µg/mL)	100 (≈ 73.4 µg/mL)	
CN(C)[C@@H]1C(O)=C(C(N)=O)C(=O)[C@@]2(O)C(O)=C3C(=O)c4c(O)cccc4[C@@](C)(O)[C@H]3C[C@@H]12 [TETRACYCLINE]												0.1 (≈ 0.0444 µg/mL)	0.15 (≈ 0.0667 µg/mL)	0.1 (≈ 0.0444 µg/mL)	0.15 (≈ 0.0667 µg/mL)	25 (≈ 11.1 µg/mL)		0.1 (≈ 0.0444 µg/mL)	0.1 (≈ 0.0444 µg/mL)	
NC[C@H]1O[C@H](O[C@H]2[C@H](O)[C@@H](O[C@H]3O[C@H](CO)[C@@H](O)[C@H](N)[C@H]3O)[C@H](N)C[C@@H]2N)[C@H](N)C[C@@H]1O [TOBRAMYCIN]												> 100	12.5 (≈ 5.84 µg/mL)	6.25 (≈ 2.92 µg/mL)	12.5 (≈ 5.84 µg/mL)	1.56 (≈ 0.729 µg/mL)		6.25 (≈ 2.92 µg/mL)	6.25 (≈ 2.92 µg/mL)	
Cc1cccc2nc3c(O)c(Br)c(Cl)c(Br)c3nc12	inactive	3.85	0.1 (≈ 0.0402 µg/mL)	0.1 (≈ 0.0402 µg/mL)	0.15 (≈ 0.0604 µg/mL)	0.1 (≈ 0.0402 µg/mL)	0.1 (≈ 0.0402 µg/mL)	0.1 (≈ 0.0402 µg/mL)	0.39 (≈ 0.157 µg/mL)	0.1 (≈ 0.0402 µg/mL)	18.3	0.1 (≈ 0.0402 µg/mL)	0.1 (≈ 0.0402 µg/mL)	0.1 (≈ 0.0402 µg/mL)	0.1 (≈ 0.0402 µg/mL)	0.39 (≈ 0.157 µg/mL)	< 1	0.15 (≈ 0.0604 µg/mL)	0.1 (≈ 0.0402 µg/mL)	0.81
